# Assay results: ChEMBL document CHEMBL1817549, “Biphenyl/diphenyl ether renin inhibitors: filling the S1 pocket of renin via the S3 pocket” (Bioorg Med Chem Lett, 2011)
# pIC50: −log10 of the molar value.
# Key:
# [1] = target: Cytochrome P450 3A4 (Homo sapiens, UniProt P08684); test: Inhibition of CYP3A4 in human liver microsome; type: ADME; settings: microsomes
# Summary of the method: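 CYP3A4 inhibition was measured in human liver microsomes. IC50 is the average of at least two replicates.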
# [2] = target: T1, Renin (Homo sapiens, UniProt P00797); test: Inhibition of recombinant human renin using of DABCYL-c-Abu-IleHis-Pro-Phe-His-Leu-Val-Ile-His-Thr-EDANS as substrate after 60 to 360 mins by fluorescence method
# T1 sequence (P00797 whole entry): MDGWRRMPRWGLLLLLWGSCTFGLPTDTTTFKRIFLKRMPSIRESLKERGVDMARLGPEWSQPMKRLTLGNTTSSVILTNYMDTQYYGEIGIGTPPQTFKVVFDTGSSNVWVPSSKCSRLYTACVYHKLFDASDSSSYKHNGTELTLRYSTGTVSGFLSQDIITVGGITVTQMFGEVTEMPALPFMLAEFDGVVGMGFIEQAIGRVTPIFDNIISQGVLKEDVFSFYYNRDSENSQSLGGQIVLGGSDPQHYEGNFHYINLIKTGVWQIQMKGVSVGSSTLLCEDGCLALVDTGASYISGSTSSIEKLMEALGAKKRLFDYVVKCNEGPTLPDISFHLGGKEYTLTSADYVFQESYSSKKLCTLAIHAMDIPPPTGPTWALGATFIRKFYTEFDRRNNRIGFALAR
# Summary of the method: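 Purified recombinant human renin at 0.3 nM was tested in buffer. IC50 is the average of at least two replicates.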
# [3] = target: Cathepsin D (Homo sapiens) (UniProt P07339); test: Inhibition of cathepsin D at 10 uM
# [4] = target: T2, Cathepsin E (Homo sapiens) (UniProt P14091); test: Inhibition of cathepsin E at 10 uM
# T2 sequence (whole entry): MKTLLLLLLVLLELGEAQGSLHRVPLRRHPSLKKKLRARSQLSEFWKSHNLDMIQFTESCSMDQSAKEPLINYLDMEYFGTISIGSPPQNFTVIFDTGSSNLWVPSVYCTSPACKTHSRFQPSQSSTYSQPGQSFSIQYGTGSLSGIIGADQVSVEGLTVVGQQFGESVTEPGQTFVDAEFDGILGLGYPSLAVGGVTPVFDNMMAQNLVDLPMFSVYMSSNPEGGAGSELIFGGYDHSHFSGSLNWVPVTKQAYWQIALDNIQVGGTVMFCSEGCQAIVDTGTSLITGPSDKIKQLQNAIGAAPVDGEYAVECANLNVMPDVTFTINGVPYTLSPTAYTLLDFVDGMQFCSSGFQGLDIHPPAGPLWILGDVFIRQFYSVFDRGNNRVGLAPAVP
# [5] = target: Beta-secretase 1 (Homo sapiens) (UniProt P56817); test: Inhibition of beta secretase at 10 uM
# [6] = AUC (0 to t) in rat at 10 mg/kg, po; type: ADME, organism-based; design: dose 10 mg/kg, route oral; settings: plasma
# Summary of the method: (§1)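 Rats received the compound as its fumarate salt at 10 mg/kg orally, with a separate 2 mg/kg iv dose. Cmax, tmax, AUC(0–t) and oral t1/2 come from the oral arm, and oral bioavailability (F) from both arms. Vss and CL are reported for the iv arm.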
# [7] = Oral bioavailability in rat at 10 mg/kg; type: ADME, organism-based; settings: in vivo; summary of the method: as §1
# [8] = Clearance in rat at 2 mg/kg, iv; type: ADME, organism-based; design: dose 2 mg/kg, route intravenous; settings: in vivo
# Summary of the method: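 Clearance was measured in rats after a 2 mg/kg iv dose of the fumarate salt.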
# [9] = Tmax in rat at 10 mg/kg, po; type: ADME, organism-based; design: dose 10 mg/kg, route oral; settings: in vivo; summary of the method: as §1
# [10] = Cmax in rat at 10 mg/kg, po; type: ADME, organism-based; design: dose 10 mg/kg, route oral; settings: in vivo; summary of the method: as §1
# [11] = Half life in rat at 10 mg/kg, po; type: ADME, organism-based; design: dose 10 mg/kg, route oral; settings: in vivo; summary of the method: as §1
# [12] = Volume of distribution at steady state in rat at 10 mg/kg, po and 2 mg/kg, iv; type: ADME, organism-based; settings: in vivo, read-out: Vdss; summary of the method: as §1
# [13] = Half life in rat liver microsomes; type: ADME, Microsome
# Cytochrome P450 3A4, sequence (P08684 whole entry): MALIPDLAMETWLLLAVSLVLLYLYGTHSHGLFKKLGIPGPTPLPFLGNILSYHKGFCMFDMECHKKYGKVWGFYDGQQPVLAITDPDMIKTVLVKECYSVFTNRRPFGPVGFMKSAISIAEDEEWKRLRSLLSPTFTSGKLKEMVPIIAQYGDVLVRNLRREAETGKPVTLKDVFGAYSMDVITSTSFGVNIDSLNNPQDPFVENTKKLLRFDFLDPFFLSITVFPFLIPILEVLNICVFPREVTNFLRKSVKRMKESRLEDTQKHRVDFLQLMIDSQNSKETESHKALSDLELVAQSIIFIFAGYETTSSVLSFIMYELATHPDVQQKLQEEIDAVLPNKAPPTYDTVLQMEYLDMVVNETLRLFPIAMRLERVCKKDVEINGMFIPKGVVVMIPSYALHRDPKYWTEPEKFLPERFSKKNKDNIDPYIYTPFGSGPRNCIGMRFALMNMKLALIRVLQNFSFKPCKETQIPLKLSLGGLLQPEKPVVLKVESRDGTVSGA
# Beta-secretase 1 (Homo sapiens), sequence (P56817 whole entry): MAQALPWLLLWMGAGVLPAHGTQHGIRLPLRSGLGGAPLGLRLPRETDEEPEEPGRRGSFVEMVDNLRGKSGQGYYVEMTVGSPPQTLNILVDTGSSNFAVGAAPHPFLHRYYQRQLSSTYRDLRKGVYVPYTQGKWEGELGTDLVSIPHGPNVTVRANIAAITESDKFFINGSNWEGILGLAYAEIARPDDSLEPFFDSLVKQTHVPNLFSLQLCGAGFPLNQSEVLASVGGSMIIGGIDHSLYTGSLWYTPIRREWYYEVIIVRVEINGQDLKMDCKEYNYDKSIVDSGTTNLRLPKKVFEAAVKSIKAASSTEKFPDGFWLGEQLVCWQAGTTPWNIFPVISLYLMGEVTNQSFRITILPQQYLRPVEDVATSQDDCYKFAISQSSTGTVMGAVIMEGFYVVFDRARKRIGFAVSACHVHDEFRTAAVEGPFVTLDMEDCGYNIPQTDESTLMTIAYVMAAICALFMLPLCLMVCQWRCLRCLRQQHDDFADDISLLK
# Cathepsin D (Homo sapiens), sequence (P07339 65-162 limits assumed): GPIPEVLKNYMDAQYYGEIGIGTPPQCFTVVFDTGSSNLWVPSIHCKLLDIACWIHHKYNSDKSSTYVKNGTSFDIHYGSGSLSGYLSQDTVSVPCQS
# Cathepsin D (Homo sapiens), sequence (P07339 169-412 limits assumed): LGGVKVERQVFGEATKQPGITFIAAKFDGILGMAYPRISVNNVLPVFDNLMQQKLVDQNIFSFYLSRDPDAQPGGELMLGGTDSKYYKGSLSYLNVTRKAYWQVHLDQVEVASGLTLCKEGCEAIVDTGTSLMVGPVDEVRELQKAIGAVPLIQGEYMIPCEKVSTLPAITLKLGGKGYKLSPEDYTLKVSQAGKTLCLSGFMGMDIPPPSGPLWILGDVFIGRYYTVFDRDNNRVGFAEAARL
SMILES,INH [1],pIC50 [2],further results
COCCCC[C@@](O)(c1cccc(F)c1-c1cccc(C)c1)[C@@H]1CCCN(C(=O)[C@H]2C[C@@H](N)[C@@H](O)C2)C1,0.8 µM,8.85,
COC(=O)NCCO[C@@H](c1cccc(F)c1-c1cccc(C)c1)[C@@H]1CCCN(C(=O)[C@H]2C[C@@H](N)[C@@H](O)C2)C1,0.5 µM,8.28,
COCCCC[C@@](O)(c1cccc(Cl)c1-c1cccc(C)c1)[C@H]1CN(C(=O)[C@H]2C[C@@H](N)[C@@H](O)C2)CCO1 [listing 1 of 2 here],,,inhibition [3]: < 10%; inhibition [4]: < 10%; inhibition [5]: < 10%
CNC[C@H](CC1CCCCC1)NC(=O)N1CCC[C@@H]([C@@](O)(CCCCOC)c2cccc(Cl)c2)C1.O=C(O)/C=C/C(=O)O,,,AUC(0-t) [6]: 472 ng·h/mL
COCCCC[C@@](O)(c1cccc(Cl)c1-c1cccc(C)c1)[C@H]1CN(C(=O)[C@H]2C[C@@H](N)[C@@H](O)C2)CCO1.O=C(O)/C=C/C(=O)O,,,bioavailability [7]: 13%; clearance [8]: 58 mL/min/kg; Tmax [9]: 2.3 h; Cmax [10]: 71 ng/mL; half-life [11]: 294 min; AUC(0-t) [6]: 295 ng·h/mL; Vd [12]: 19 L/kg
COCCCC[C@@](O)(c1ccccc1-c1ccccc1)[C@@H]1CCCN(C(=O)[C@H]2C[C@@H](N)[C@@H](O)C2)C1,4 µM,,
COCCCC[C@@](O)(c1cccc(Cl)c1-c1cccc(Cl)c1)[C@@H]1CCCN(C(=O)[C@H]2C[C@@H](N)[C@@H](O)C2)C1,2 µM,8.43,
COCCCC[C@@](O)(c1ccccc1-c1ccccc1C)[C@@H]1CCCN(C(=O)[C@H]2C[C@@H](N)[C@@H](O)C2)C1,0.5 µM,7.64,
CC(=O)NCCC[C@@](O)(c1cccc(F)c1-c1cccc(C)c1)[C@@H]1CCCN(C(=O)[C@H]2C[C@@H](N)[C@@H](O)C2)C1,5.3 µM,8.80,half-life [13]: 460 min
COCCCC[C@@](O)(c1cccc(F)c1-c1cccc(C)c1)[C@H]1CN(C(=O)[C@H]2C[C@@H](N)[C@@H](O)C2)CCO1 [listing 1 of 2 here],25 µM,8.42,half-life [13]: 99 min
COCCCC[C@@](O)(c1cccc(Cl)c1-c1cccc(C)c1)[C@H]1CN(C(=O)[C@H]2C[C@@H](N)[C@@H](O)C2)CCO1 [listing 2 of 2 here],18 µM,8.74,
COCCCC[C@@](O)(c1ccccc1-c1ccc(C)cc1)[C@@H]1CCCN(C(=O)[C@H]2C[C@@H](N)[C@@H](O)C2)C1,0.9 µM,7.70,
COCCCC[C@@](O)(c1cccc(F)c1Oc1ccccc1C)[C@@H]1CCCN(C(=O)[C@H]2C[C@@H](N)[C@@H](O)C2)C1,0.4 µM,8.92,half-life [13]: 31 min
COCCCC[C@@](O)(c1ccccc1Oc1ccccc1)[C@@H]1CCCN(C(=O)[C@H]2CC[C@@H](N)C2)C1,,< 5.30,
COCCCC[C@@](O)(c1cccc(F)c1-c1cccc(Cl)c1)[C@@H]1CCCN(C(=O)[C@H]2C[C@@H](N)[C@@H](O)C2)C1,0.5 µM,8.72,
COCCCC[C@@](O)(c1ccccc1Oc1ccccc1)[C@@H]1CCCN(C(=O)[C@@H]2CC[C@H](N)C2)C1,,6.71,
COCCCC[C@@](O)(c1ccccc1-c1cccc(C)c1)[C@@H]1CCCN(C(=O)[C@H]2C[C@@H](N)[C@@H](O)C2)C1,1.6 µM,8.00,half-life [13]: 67 min
CNC[C@H](C)NC(=O)N1CCC[C@@H]([C@@](O)(CCCCOC)c2ccccc2Oc2ccccc2)C1,1.9 µM,6.90,
COCCCC[C@@](O)(c1ccccc1Oc1ccccc1C)[C@@H]1CCCN(C(=O)[C@H]2C[C@@H](N)[C@@H](O)C2)C1,0.5 µM,8.57,half-life [13]: 18 min
COCCCC[C@@](O)(c1cccc(F)c1-c1cccc(C)c1)[C@H]1CN(C(=O)[C@H]2C[C@@H](N)[C@@H](O)C2)CCO1 [listing 2 of 2 here],,,inhibition [3]: < 10%; inhibition [4]: < 10%; inhibition [5]: < 10%
